Bioassay records: PubChem, several laboratories
T cruzi repl: blocks replication of Trypanosoma cruzi; AID 1885; inhibition, % (test concentration not listed); hit rate 1.4% among 300,000; T. cruzi beta-gal in NIH3T3, luminescence, 90 h;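 active = mean inhibition across valid replicates above about 55%, limit read from the data; inconclusive = mean below that limit but half or more replicates reach it; inactive = mean below it, under half of replicates reach it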;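 note: signal also drops with host cell toxicity which is not excluded here; higher percent means less beta-gal luminescence so fewer parasites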
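Assay system: NIH/3T3 host cells with β-galactosidase reporter T. cruzi; input: 5,000 host fibroblasts per well; compound: single 50 nL compound addition per well in DMSO; timing: ≥90 h infection period, 3 h prior cell attachment; measured by: GalScreen β-gal luminescence, detergent lysis, 60 min; evaluation: percent inhibition of parasite-derived β-gal signal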
UPR CHOP act: activators of apoptotic arm of unfolded protein response (CHOP). CHO-CHOP luciferase reporter, UPR activation, luminescence; percent of tunicamycin response over DMSO baseline. activation, % at 10 µM. hit rate 0.34% among 330,000. AID 449763;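 active = at 10 µM dose, activation of 40% or more, normalized to positive control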
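Assay system: CHO-CHOP cells, stable luciferase reporter of PERK-eIF2a-CHOP signalling / Buffer or medium: F12 plus 10% serum / Compound dosing: one dose, 10 µM in 0.5% DMSO / Times: 6 h compound treatment, 37 °C / Technique: luciferase luminescence / Read-out: % reporter activation, DMSO baseline versus tunicamycin full activation / Benchmarks: tunicamycin and DMSO controls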
Dynein cargo inh: dynein cargo transport inhibition. 3617.4 mouse cells, GR-EGFP nuclear translocation imaging; test concentration mostly 20 µM; stimulated with dexamethasone, 1 µM; active compounds read low. z-score, hits read low. hit rate 0.47% among 220,000. AID 1381;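 active = plate z-score of nuclear minus cytoplasmic receptor signal below a set negative limit, without overly bright fluorescence or cell loss, cut at about -3.5 in these data, passing the limit was not always enough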;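 note: z-score of nuclear minus cytoplasmic ring GR-EGFP intensity difference per well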
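Buffer or medium – tet-free medium with charcoal-stripped serum · Signal – automated 10x imaging of fixed Hoechst-stained cells · Also added – dexamethasone agonist, 1.0 µM final, for 30 min · Incubation – induction 48 h, compound 1 h, agonist 30 min · Read-out – GR-EGFP nuclear translocation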
CHOP inh: blocks CHOP induction under ER stress; hit rate 3.8% among 220,000; inhibition, % at 10 µM; CHO-K1 CHOP-promoter luciferase, tunicamycin-induced, 15-18 h; AID 2732;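 active = compounds that reduced the stress-induced luciferase reporter signal by more than about 70% of percent inhibition, limit read from the data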
L major viab: inhibitors of Leishmania major promastigote growth; Leishmania major promastigotes, resazurin fluorescence viability; inhibition, % at 10 µM; hit rate 9% among 200,000; AID 1063; in the data active = inhibition above about 50%;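 note: promastigotes grown with compound for 44 hours at 28 °C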
UPR XBP1 act: activators of adaptive arm of unfolded protein response (XBP1); CHO-XBP1 luciferase reporter, IRE1-XBP1 UPR activation, luminescence; percent of tunicamycin response, DMSO as zero; activation, % at 20 µM; hit rate 0.33% among 330,000; AID 463104;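 active = versus positive control, 20 µM dose yields 30% or more activation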
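assay system = CHO-XBP1 luciferase reporter cells | amount = 1000 cells/well | buffer or medium = F12 plus 10% FBS | compound dosing = single point, 20 µM final compound, 1% DMSO | incubation = 16-18 h cell attachment at 37 °C, then 6 h compound exposure | detection = Steady-Glo luminescence read | controls = tunicamycin 10 µg/mL and vehicle-only wells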
Each line names hits and unclear results; the compound was inactive in the other large screens. Many of the other results were omitted from the sample, so hits are more common in it than they were.

Cc1cc(N2CCN(C)CC2)nc2ccc(NC(=O)c3ccc(Br)o3)cc12	L major viab 92
CCOC(=O)c1c(C)n(C)c2ccc(OCC(O)CN(CC)CC)cc12 (configuration not stated)	L major viab 99
CCOC(=O)C1=C(C)N(c2ccccc2)C(=O)NC1c1cccc([N+](=O)[O-])c1 (configuration not stated)	L major viab 95
O=C1c2cccnc2C(=O)N1Cc1ccc(S(=O)(=O)N2CCN(c3ccccc3)CC2)cc1	none (no result: Dynein cargo inh, CHOP inh, L major viab)
Oc1[nH]c2ccccc2c1N=Nc1nc2ccccc2s1	none
Cn1nc(-c2ccc(N3CCN(CCO)CC3)c([N+](=O)[O-])c2)c2ccccc2c1=O	L major viab 99
COc1ccc(NC(=O)NNC(=O)C(C)Oc2ccc3ccccc3c2)cc1 (configuration not stated)	none (no result: Dynein cargo inh, CHOP inh, L major viab)
COCCNC(=O)NC1(C(F)(F)F)Oc2ccc(Cl)cc2O1 (configuration not stated)	none
Cc1cc(-c2ccccc2)nc(Cl)c1C#N	L major viab 70
CCOC(=O)c1sc(NC(=O)C2CC(=O)N(c3ccc(C)cc3)C2)nc1C (configuration not stated)	none (no result: Dynein cargo inh, CHOP inh, L major viab)
COc1cccc2[nH]c3c(N4CCc5ccccc5C4)ncnc3c12	none (no result: L major viab)
O=C(CCc1ccccc1)Nc1cccc(NC(=O)CCc2ccccc2)c1	CHOP inh 72.3
COC(CN(C(=O)CCl)C(C(=O)NC1CCCCC1)c1ccc(C)cc1)OC (configuration not stated)	L major viab 72 (no result: UPR CHOP act, UPR XBP1 act)
CSc1nc2nccc(/C=C\c3ccccc3)n2n1	L major viab 85.6
Cc1cc(C)n2nc(C)c(Br)c2n1	none
COc1ccccc1C(c1nnnn1Cc1ccccc1)N1CCN(c2nc3ccccc3s2)CC1 (configuration not stated)	L major viab 91
CCc1cccc(NC(=O)CCCn2c(=O)[nH]c3ccsc3c2=O)c1	none (no result: Dynein cargo inh, CHOP inh, L major viab)
CC(=O)N(C)c1ccc(NC(=O)/C=C/c2ccccc2Cl)cc1	L major viab 60
Cc1nc(CSc2ccc(Cl)cc2)cc(NCc2ccccc2)n1	CHOP inh 91
CCN(CC)S(=O)(=O)c1ccc(OCC(=O)NC(=O)Cc2ccccc2)c([N+](=O)[O-])c1	none (no result: T cruzi repl, Dynein cargo inh, CHOP inh, L major viab)
CCOc1ccc(S(=O)(=O)N2CCN(c3ccc(OC)cc3)CC2)c2cccnc12	none
Cc1ccc2[nH]c(=O)c(CN(Cc3ccc4c(c3)OCO4)Cc3nnnn3Cc3ccco3)cc2c1	L major viab 100.0
O=C(O)CC(NC(=O)CC(c1ccccc1)c1ccccc1)c1cccc([N+](=O)[O-])c1 (configuration not stated)	none (no result: Dynein cargo inh, CHOP inh, L major viab)
CC(NCC(O)COC1CCC(C(C)(C)C)CC1)c1ccccc1 (configuration not stated)	T cruzi repl 75, CHOP inh 90, L major viab 100
O=C(Nc1cccc(S(=O)(=O)N2CCCC2)c1)c1ccc2c(=O)n3c(nc2c1)CCCCC3	L major viab 82.4
CCOC(=O)Cc1csc(NC(=O)c2ccc(C)c(S(=O)(=O)N3CCOCC3)c2)n1	none (no result: T cruzi repl, Dynein cargo inh, CHOP inh, L major viab)
Cc1ccc2c(c1)N(CC(=O)N1CCCC1)C(=O)c1cccnc1O2	none (no result: Dynein cargo inh, CHOP inh, L major viab)
COc1cc(/C=C2\SC(=S)N(Nc3ccccc3)C2=O)cc(OC)c1OC	none
CCC(=O)Nc1ccc(N2CCN(Cc3ccccc3F)CC2)cc1	none
OC[C@H]1O[C@@H](n2cnc3c(NC4CCCC4)ncnc32)C(O)[C@H]1O (some centres not stated)	none (no result: T cruzi repl, UPR CHOP act, Dynein cargo inh, L major viab, UPR XBP1 act)
O=C(O)c1ccc(CNCc2ccc(F)cc2)cc1	none
COc1ccc(-c2c(C)oc3c(CN4CCN(C)CC4)c(O)ccc3c2=O)cc1	L major viab 99
CSc1nc(N2CCOCC2)c2c(c1C#N)CCCCC2	CHOP inh 73
CC1CCCN(S(=O)(=O)c2ccc3[nH]c4c(c3c2)CCCC4)C1 (configuration not stated)	none (no result: Dynein cargo inh, CHOP inh, L major viab)
CC(=O)NS(=O)(=O)c1ccc(NC(=S)NC(=O)Cc2ccccc2)cc1	none
CC(=O)Nc1ccc(C(=O)N/C(=C\c2ccccc2)C(=O)Nc2cccc(C(=O)O)c2)cc1	none (no result: L major viab)
COc1cc2[nH]c3c(Cl)ncnc3c2cc1OC	none
NC(=O)c1c(NC(=O)C2c3ccccc3Oc3ccccc32)sc2c1CCCCC2	CHOP inh 74
CCOC(=O)c1c(-c2ccc(C)o2)csc1NC(=S)NC(=O)c1cccs1	L major viab 75
CCCN1CCC(=O)N([C@H](CN=[N+]=[N-])CC(C)C)CC1	none (no result: Dynein cargo inh, CHOP inh, L major viab)
COc1ccc(C(=O)NC(C)C2CC3CCC2C3)cc1 (configuration not stated)	none (no result: Dynein cargo inh, CHOP inh, L major viab)
CC(C)c1ccc(NC(=O)c2cc3c(=O)n(C)c4ccccc4c3n2C)cc1	T cruzi repl 60 (no result: L major viab)
CCN(CC)S(=O)(=O)c1cc(C(=O)Nc2ccccc2[N+](=O)[O-])ccc1Cl	L major viab 78.2
CC(C)(C)OC(=O)N1CCC(c2cc(=O)n3[nH]cc(C(=O)Nc4ccc(F)c(Cl)c4)c3n2)CC1	none (no result: L major viab)
O=C(c1ccccc1)c1ccc(OCC(O)CN2CCCCC2)cc1 (configuration not stated)	L major viab 89.5
CN1C(c2ccc(F)cc2)=CS/C1=C(\C#N)c1nnc2n1-c1ccccc1SC2	L major viab 79.4
N.N.O=C(O)C1(C(=O)O)CCC1.[Pt+2]	none (no result: T cruzi repl, UPR CHOP act, Dynein cargo inh, L major viab, UPR XBP1 act)
CCC(CC)NC(=O)c1cc2c(C)nn(Cc3ccccc3Cl)c2s1	none
COc1cccc(Nc2nc(NCC3CCCO3)c3ccccc3n2)c1 (configuration not stated)	T cruzi repl 60, L major viab 100
Cc1ccc(S(=O)(=O)N(CC(=O)Nc2cccc(N(C)S(C)(=O)=O)c2)c2ccc(Cl)c(Cl)c2)cc1	T cruzi repl 70, L major viab 67
Cc1nn(-c2ccccc2)c2sc(C(=O)NNC(=O)COc3cccc4ccccc34)cc12	CHOP inh 92
COc1ccc(-n2cc(-c3ccccc3)c3c(N4CCOCC4)ncnc32)cc1	CHOP inh 81
CC(C)(C)n1nc2c(c1NC(=O)C1CC(=O)N(c3ccc(Cl)cc3)C1)CS(=O)(=O)C2 (configuration not stated)	none (no result: Dynein cargo inh, CHOP inh, L major viab)
Cc1ccc2nc3c(c(N)c2c1)CCN3c1ccccc1	L major viab 89.4
COc1ccc(NC(C)=O)cc1NC(=O)CN1CCN(S(=O)(=O)c2ccc(C(C)C)cc2)CC1	CHOP inh 73.1
CCOc1ccc(NC(=O)[C@@H](NC(=O)c2ccccc2Br)C(C)C)cc1	L major viab 98
O=C(CC12CC3CC(CC(C3)C1)C2)NCc1ccncc1	none
COc1ccc(Oc2nc(-c3ccncc3)nc3ccccc23)cc1	none (no result: L major viab)
O=C1C2CC=CCC2C(=O)N1c1ccc(NCCc2cccc(F)c2)c([N+](=O)[O-])c1 (configuration not stated)	L major viab 60.6
